Legend:
[1] = target: T1, GABA-A receptor; anion channel (Bos taurus) (UniProt P10063+P08220+P20237+P08219+P10064+P22300); test: Percentage inhibition of [3H]flunitrazepam binding to benzodiazepine receptor from bovine cerebral cortex at a concentration of 250 uM; assay type: tissue-based
[2] = target: GABA-A receptor; anion channel; test: Inhibitory concentration against [3H]flunitrazepam binding to benzodiazepine receptor from bovine cerebral cortex; assay type: tissue-based
Method in brief: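 Membranes from bovine cerebral cortex were homogenized in 0.32 M sucrose with protease inhibitors, osmotically shocked, and suspended in 50 mM Tris-HCl pH 7.4. Membrane (0.5 mg protein) was incubated with 0.9 nM [3H]flunitrazepam at 0 °C for 90 min, then filtered and counted. Nonspecific binding was defined with 10 µM diazepam. IC50 came from log-probit analysis of six to eight concentrations in triplicate; values are means ± SEM of four determinations.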

[3] = target: T1, GABA-A receptor; anion channel (Bos taurus); test: Relative binding to GABA-A benzodiazepine receptor in the presence and absence of GABA (GABA shift); assay type: protein-complex assay
Method in brief: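 Exhaustively washed bovine cortical membranes were used. Binding inhibition used 0.9 nM [3H]flunitrazepam at 0 °C for 90 min in 50 mM Tris-HCl pH 7.4. IC50 was determined by log-probit analysis without and with 10 µM GABA. Ratio = IC50 without GABA / IC50 with GABA.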

Mus musculus [4] = test: Dose required to induce convulsions in mice treated with subcutaneous PTZ (40 mg/kg); assay type: functional; settings: sc
Method in brief: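 Groups of 10 mice received graded ip doses (0.1 mL) suspended in 1% carboxymethylcellulose, or vehicle alone. A subconvulsant PTZ dose of 40 mg/kg followed 30 min later. ED50 is the dose inducing convulsions in 50% of mice.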

Mus musculus [5] = test: Antagonism of Diazepam anticonvulsant effect in mice treated with 60 mg/kg PTZ; assay type: functional

Molecule `COc1ccc2[nH]cc(C(=O)C(=O)N[C@@H](Cc3ccccc3)C(=O)O)c2c1` has an inhibition [1] of 50%.
`CCOC(=O)[C@H](C)NC(=O)C(=O)c1c[nH]c2ccc(Cl)cc12` gave an IC50 [2] of 0.15 µM and a Ratio [3] of 0.9.
Molecule `CCOC(=O)[C@@H](C)NC(=O)C(=O)c1c[nH]c2ccc(Br)cc12` has an IC50 [2] of 52 µM and a Ratio [3] of 0.85.
Molecule `CCOC(=O)[C@@H](Cc1ccccc1)NC(=O)C(=O)c1c[nH]c2ccc(Cl)cc12` has an IC50 [2] of 45 µM.
Molecule `CCOC(=O)[C@@H](Cc1ccccc1)NC(=O)C(=O)c1c[nH]c2ccc(OC)cc12` has an inhibition [1] of 30%.
Molecule `O=C(N[C@H](Cc1ccccc1)C(=O)O)C(=O)c1c[nH]c2ccc(Br)cc12` has an IC50 [2] of 245 µM and an inhibition [1] of 51%.
For `COc1ccc2[nH]cc(C(=O)C(=O)N[C@H](C)C(=O)O)c2c1`, the IC50 [2] was 170 µM.
Molecule `C[C@@H](NC(=O)C(=O)c1c[nH]c2ccccc12)C(=O)O` has an IC50 [2] of 304 µM and an inhibition [1] of 32%.
`CCOC(=O)[C@@H](Cc1ccccc1)NC(=O)C(=O)c1c[nH]c2ccc([N+](=O)[O-])cc12` gave an IC50 [2] of 2.8 µM.
For `C[C@@H](NC(=O)C(=O)c1c[nH]c2ccc(Br)cc12)C(=O)O`, the IC50 [2] was 80 µM.
`C[C@H](NC(=O)C(=O)c1c[nH]c2ccc(Cl)cc12)C(=O)O` was tested, and the IC50 [2] was 5.01 µM.
`O=C(N[C@@H](Cc1ccccc1)C(=O)O)C(=O)c1c[nH]c2ccc(Br)cc12` showed an IC50 [2] of 60 µM.
`CC(NC(=O)C(=O)c1c[nH]c2ccc(Br)cc12)C(=O)O` (configuration not stated) gave an IC50 [2] of 40 µM.
In the case of `O=C(N[C@@H](Cc1ccccc1)C(=O)O)C(=O)c1c[nH]c2ccccc12`, the inhibition [1] is reported as 47%.
For `COc1ccc2[nH]cc(C(=O)C(=O)N[C@@H](C)C(=O)O)c2c1`, the IC50 [2] was 22 µM.
`CCOC(=O)[C@H](C)NC(=O)C(=O)c1c[nH]c2ccccc12` was tested, and the IC50 [2] was 7.5 µM.
`CCOC(=O)[C@@H](C)NC(=O)C(=O)c1c[nH]c2ccccc12` was tested, and the IC50 [2] was 17 µM.
Molecule `CCOC(=O)[C@H](Cc1ccccc1)NC(=O)C(=O)c1c[nH]c2ccc(Br)cc12` has an IC50 [2] of 55 µM.
`CCOC(=O)[C@H](C)NC(=O)C(=O)c1c[nH]c2ccc([N+](=O)[O-])cc12` gave an IC50 [2] of 0.07 µM, an ED50 (Mus musculus [4]) of 150 mg/kg and an ED50 (Mus musculus [5]) of 100 mg/kg. The Ratio [3] was 0.67.
In the case of `O=C(N[C@@H](Cc1ccccc1)C(=O)O)C(=O)c1c[nH]c2ccc(Cl)cc12`, the IC50 [2] is reported as 12 µM.
With `CCOC(=O)[C@H](C)NC(=O)C(=O)c1c[nH]c2ccc(Br)cc12` the IC50 [2] was 0.18 µM, the ED50 (Mus musculus [4]) was 40 mg/kg and the ED50 (Mus musculus [5]) was 50 mg/kg. For the same molecule, the Ratio [3] was 0.78.
Molecule `CCOC(=O)[C@H](Cc1ccccc1)NC(=O)C(=O)c1c[nH]c2ccc([N+](=O)[O-])cc12` has an IC50 [2] of 0.1 µM.
`C[C@@H](NC(=O)C(=O)c1c[nH]c2ccc(Cl)cc12)C(=O)O` was tested, and the IC50 [2] was 46 µM.
`CCOC(=O)[C@H](Cc1ccccc1)NC(=O)C(=O)c1c[nH]c2ccccc12` showed an inhibition [1] of 69%.
`CCOC(=O)[C@@H](Cc1ccccc1)NC(=O)C(=O)c1c[nH]c2ccccc12` was tested, and the inhibition [1] was 55%.
`O=C(N[C@@H](Cc1ccccc1)C(=O)O)C(=O)c1c[nH]c2ccc([N+](=O)[O-])cc12` showed an IC50 [2] of 4 µM.
Molecule `CCOC(=O)C(Cc1ccccc1)NC(=O)C(=O)c1c[nH]c2ccc(Br)cc12` (configuration not stated) has an IC50 [2] of 180 µM.
`CCOC(=O)[C@@H](C)NC(=O)C(=O)c1c[nH]c2ccc(OC)cc12` was tested, and the IC50 [2] was 110 µM.
For `C[C@H](NC(=O)C(=O)c1c[nH]c2ccc(Br)cc12)C(=O)O`, the IC50 [2] was 7.1 µM.
Work on `O=C(NC(Cc1ccccc1)C(=O)O)C(=O)c1c[nH]c2ccc(Br)cc12` (configuration not stated) yielded an IC50 [2] of 158 µM.
For `CCOC(=O)[C@H](C)NC(=O)C(=O)c1c[nH]c2ccc(OC)cc12`, the IC50 [2] was 0.9 µM.
`C[C@H](NC(=O)C(=O)c1c[nH]c2ccc([N+](=O)[O-])cc12)C(=O)O` gave an IC50 [2] of 3 µM.
`CCOC(=O)[C@@H](C)NC(=O)C(=O)c1c[nH]c2ccc(Cl)cc12` showed an IC50 [2] of 25 µM and a Ratio [3] of 0.92.
In the case of `CCOC(=O)[C@@H](C)NC(=O)C(=O)c1c[nH]c2ccc([N+](=O)[O-])cc12`, the IC50 [2] is reported as 3 µM and the Ratio [3] is reported as 0.79.
`CCOC(=O)[C@@H](Cc1ccccc1)NC(=O)C(=O)c1c[nH]c2ccc(Br)cc12` gave an IC50 [2] of 220 µM.
`C[C@@H](NC(=O)C(=O)c1c[nH]c2ccc([N+](=O)[O-])cc12)C(=O)O` gave an IC50 [2] of 19 µM.
`COc1ccc2[nH]cc(C(=O)C(=O)N[C@H](Cc3ccccc3)C(=O)O)c2c1` was tested, and the inhibition [1] was 18%.
Molecule `CCOC(=O)C(C)NC(=O)C(=O)c1c[nH]c2ccccc12` (configuration not stated) has an IC50 [2] of 13 µM.
`O=C(N[C@H](Cc1ccccc1)C(=O)O)C(=O)c1c[nH]c2ccc([N+](=O)[O-])cc12` gave an IC50 [2] of 21 µM.
With `O=C(N[C@H](Cc1ccccc1)C(=O)O)C(=O)c1c[nH]c2ccc(Cl)cc12` the IC50 [2] was 48 µM.
Molecule `C[C@H](NC(=O)C(=O)c1c[nH]c2ccccc12)C(=O)O` has an IC50 [2] of 48 µM.
With `CC(NC(=O)C(=O)c1c[nH]c2ccccc12)C(=O)O` (configuration not stated) the IC50 [2] was 105 µM.
Work on `CCOC(=O)[C@H](Cc1ccccc1)NC(=O)C(=O)c1c[nH]c2ccc(Cl)cc12` yielded an IC50 [2] of 30 µM.
Work on `O=C(N[C@H](Cc1ccccc1)C(=O)O)C(=O)c1c[nH]c2ccccc12` yielded an inhibition [1] of 32%.
`CCOC(=O)[C@H](Cc1ccccc1)NC(=O)C(=O)c1c[nH]c2ccc(OC)cc12` was tested, and the inhibition [1] was 77%.

Reference: ChEMBL document CHEMBL1124373, “Specific inhibition of benzodiazepine receptor binding by some N-(indol-3-ylglyoxylyl)amino acid derivatives: stereoselective interactions” (J Med Chem, 1989)
